Results taken from publication PMC10125337 (ACS Bio & Med Chem Au, 2023).
Where a SMILES comes first, the peptide text is derived from it. Where no end group is shown, it is not given here. [ ]: non-standard residue; d: D form.

B1: NT-03 (peptide)
peptide: [dK][dL][dL][dF][dF]-NH2
modifications: N-terminus assumed
SMILES: CC(C)C[C@@H](NC(=O)[C@H](N)CCCCN)C(=O)N[C@H](CC(C)C)C(=O)N[C@H](Cc1ccccc1)C(=O)N[C@H](Cc1ccccc1)C(N)=O
B2: NT-13 (peptide)
peptide: [dL][dP][dF][dF][dA][dE]-NH2
modifications: N-terminus assumed
SMILES: CC(C)C[C@@H](N)C(=O)N1CCC[C@@H]1C(=O)N[C@H](Cc1ccccc1)C(=O)N[C@H](Cc1ccccc1)C(=O)N[C@H](C)C(=O)N[C@H](CCC(=O)O)C(N)=O
B3: NT-02 (peptide)
peptide: [dK][dL][dL][dF][dF][dA]-NH2
modifications: N-terminus assumed
SMILES: CC(C)C[C@@H](NC(=O)[C@H](N)CCCCN)C(=O)N[C@H](CC(C)C)C(=O)N[C@H](Cc1ccccc1)C(=O)N[C@H](Cc1ccccc1)C(=O)N[C@H](C)C(N)=O

How the values were obtained:
Aβ42 peptide [1] = biological target: T1, Aβ42 peptide (Homo sapiens, UniProt P05067); assay: FTIR spectroscopy of β-sheet content; details: Aβ42 20 µM + peptide 20 µM, PBS pH 7.4, 37 °C, 7 days; β-sheet 1610–1640, α-helix 1640–1660 cm^–1
T1 sequence (P05067 672-713): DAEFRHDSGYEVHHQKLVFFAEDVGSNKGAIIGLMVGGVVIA

Aβ42 peptide [2] = biological target: T1, Aβ42 peptide; assay: ThT fluorescence assay of Aβ42 aggregation inhibition; type: biochemical; details: 72 h, 37 °C; for inhibition of Aβ42 aggregation (ThT assay): peptide 5 µM + Aβ42 5 µM; for inhibition of Aβ42 peptide aggregation (ThT assay): peptide 160 µM + Aβ42 5 µM
Serum stability = type: in vitro ADME; details: human, 50% human serum
Procedure, shortened: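 Test peptide at 150 μM final in 50% human serum, 37 °C. Aliquots were taken at 0, 6, 12, 24, 48 and 72 h and mixed 1:1 with acetonitrile to precipitate serum proteins. Samples were held 30 min at 4 °C, then centrifuged at 10,000 rpm for 30 min at 4 °C. The supernatant was analysed by RP-HPLC for percentage of intact peptide. Compound-free serum served as blank.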

[3] = test system: Aβ42-induced apoptosis in PC-12-derived neurons; assay: Apoptosis assay; type: cell-based, rat; details: Aβ42 10 µM + NT peptide 10 µM, 24 h, n = 3
Aβ42 peptide [4] = biological target: T1, Aβ42 peptide; assay: HR-TEM of fibril formation; details: for Aβ42 fibril structure after coincubation (HR-TEM): Aβ42 coincubated with peptide at 37 °C for 7 days; for fibril formation of the peptide incubated alone (HR-TEM): 7 days, 37 °C
MTT cell viability = type: cell-based; details: rat, NGF-differentiated PC-12-derived neurons
Procedure, shortened: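 PC-12 cells seeded at 1×10^4/well and grown 24 h at 37 °C, 5% CO2. At 50–60% confluence they were differentiated with 100 ng/mL NGF in DMEM with reduced horse serum. Test peptide (5–160 μM) was added for 24 h. MTT (5 mg/mL in PBS) was added for 4 h at 37 °C, and formazan was dissolved in DMSO/methanol 1:1. A570 was read; viability = (treated − blank)/(control − blank) × 100.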

[5] = biological target: amyloid beta (1–42) peptide (human); assay: ITC
Chain of amyloid beta (1–42) peptide (human) (P05067 672-713): as above

| Molecule | inhibition of Aβ42 aggregation (ThT assay) (Aβ42 peptide [2]) [%] | inhibition of Aβ42 peptide aggregation (ThT assay) (Aβ42 peptide [2]) | remaining at 72 h, 150 μM (Serum stability) [%] | apoptotic cells (PI fluorescence intensity) [3] [fold] | Aβ42 fibril structure after coincubation (HR-TEM) (Aβ42 peptide [4]) | fibril formation of the peptide incubated alone (HR-TEM) (Aβ42 peptide [4]) | viability at 24 h, 160 µM (MTT cell viability) [%] | Ka [5] [M⁻¹] | other results |
| --- | --- | --- | --- | --- | --- | --- | --- | --- | --- |
| CC(C)C[C@@H](NC(=O)[C@H](N)CCCCN)C(=O)N[C@H](CC(C)C)C(=O)N[C@H](Cc1ccccc1)C(=O)N[C@H](Cc1ccccc1)C(=O)N[C@H](C)C(N)=O [NT-02] (H-[dK][dL][dL][dF][dF][dA]-NH2) | 57.61 | about 78.96% | 95.5 | 2.84 | Absence of the fibril structure | no fibril formation was observed | – | – | FTIR C=O amide peak of Aβ42 treated with peptide (Aβ42 peptide [1]): 1642.76 cm^–1 |
| CC(C)C[C@@H](NC(=O)[C@H](N)CCCCN)C(=O)N[C@H](CC(C)C)C(=O)N[C@H](Cc1ccccc1)C(=O)N[C@H](Cc1ccccc1)C(N)=O [NT-03] (H-[dK][dL][dL][dF][dF]-NH2) | 54.26 | ~80.63% | 91.6 | 6.21 | Absence of the fibril structure | no fibril formation was observed | – | – | – |
| CC(C)C[C@@H](N)C(=O)N[C@H](CC(C)C)C(=O)N[C@H](Cc1ccccc1)C(=O)N[C@H](Cc1ccccc1)C(=O)N[C@H](C)C(N)=O [NT-06] (H-[dL][dL][dF][dF][dA]-NH2) | – | – | – | – | – | – | 71.7 | – | – |
| CC(C)C[C@@H](N)C(=O)N[C@H](CC(C)C)C(=O)N[C@H](Cc1ccccc1)C(=O)N[C@H](Cc1ccccc1)C(N)=O [NT-07] (H-[dL][dL][dF][dF]-NH2) | – | – | – | – | – | – | 42.5 | – | – |
| CC(C)C[C@@H](N)C(=O)N[C@H](Cc1ccccc1)C(=O)N[C@H](Cc1ccccc1)C(=O)N[C@H](C)C(=O)N[C@H](CCC(=O)O)C(N)=O [NT-08] (H-[dL][dF][dF][dA][dE]-NH2) | – | – | – | – | – | – | 50.1 | – | – |
| CC(C)C[C@@H](N)C(=O)N1CCC[C@@H]1C(=O)N[C@H](Cc1ccccc1)C(=O)N[C@H](Cc1ccccc1)C(=O)N[C@H](C)C(=O)N[C@H](CCC(=O)O)C(N)=O [NT-13] (H-[dL][dP][dF][dF][dA][dE]-NH2) | 48.41 | ~79.88% | 90.4 | 4.13 | Absence of the fibril structure | no fibril formation was observed | – | – | FTIR C=O amide peak of Aβ42 treated with peptide (Aβ42 peptide [1]): 1645.94 cm^–1 |
| CC(C)C[C@@H](NC(=O)[C@H](N)CCCCN)C(=O)N[C@@H](C(=O)N[C@H](Cc1ccccc1)C(=O)N[C@H](Cc1ccccc1)C(N)=O)C(C)C [NT-15, reference compound] | 41.87 | – | – | – | – | – | – | – | – |
| B1 | – | – | – | – | – | – | – | 3.47e+06 | – |
| B2 | – | – | – | – | – | – | – | 142000 | – |
| B3 | – | – | – | – | – | – | – | 2.25e+06 | – |
